Test results from article PMC9324959 (Angewandte Chemie (International Ed. in English), 2022).

Key:
Cytotoxicity assay = format: cell-based; settings: human, HeLa cells
Summary of the method: (§1)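 Where cells were clearly affected but the curve could not be fitted, the value was flagged. "n/a" marks no effect under the conditions tested.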

HeLa cells = assay: Cytotoxicity assay; format: cell-based; settings: under the conditions used
Summary of the method: as §1

Compound | IC50 at 72 h (Cytotoxicity assay) | cytotoxicity (in words) (HeLa cells)
CC(=O)Nc1ccc(-c2csc(Nc3ccccc3)n2)cc1 [Compound 4] | 48 µM | 
CC(=O)Nc1ccc(-c2csc(NC(=O)c3ccccc3)n2)cc1 [Compound 6] |  | not cytotoxic
CC(=O)Nc1ccc(-c2csc(Nc3ccccc3F)n2)cc1 [Compound 8] | > 80 µM | 
CC(=O)Nc1ccc(-c2csc(Nc3ccc(F)cc3)n2)cc1 [Compound 10] | > 80 µM | 
CCC(=O)Nc1ccc(-c2csc(Nc3cccc(F)c3)n2)cc1 [Compound 11, N-[4-[2-(3-fluoroanilino)thiazol-4-yl]phenyl]propanamide] | 38 µM | 
CC(C)C(=O)Nc1ccc(-c2csc(Nc3cccc(F)c3)n2)cc1 [Compound 12] | 34 µM | 
O=C(Nc1ccc(-c2csc(Nc3cccc(F)c3)n2)cc1)C1CC1 [Compound 13] | 38 µM | 
CC(=O)Nc1ccc(-c2csc(Nc3ccccc3C)n2)cc1 [Compound 14] | 59 µM | 
CC(=O)Nc1ccc(-c2csc(Nc3cccc(C)c3)n2)cc1 [Compound 15] | 37 µM | 
CC(=O)Nc1ccc(-c2csc(Nc3ccccc3C(F)(F)F)n2)cc1 [Compound 17] | 71 µM | 
CC(=O)Nc1ccc(-c2csc(Nc3ccc(C(F)(F)F)cc3)n2)cc1 [Compound 19] |  | abrogated activity
CC(=O)Nc1ccc(-c2csc(Nc3cccc(Cl)c3)n2)cc1 [Compound 20] | 19 µM | 
CC(=O)Nc1ccc(-c2csc(Nc3cccc(O)c3)n2)cc1 [Compound 21] | 50 µM | 
COc1cccc(Nc2nc(-c3ccc(NC(C)=O)cc3)cs2)c1 [Compound 22] | 43 µM | 
